Columns and labels:
Acetylcholinesterase [1] = molecular target: T1, Acetylcholinesterase (Homo sapiens, UniProt P22303); test: In vitro inhibitory concentration against purified Acetylcholinesterase of human erythrocytes; value ranges from 7.3-50.4
[2] = molecular target: T2, Amine oxidase [flavin-containing] B (Rattus norvegicus, UniProt P19643); test: In vitro inhibitory concentration against Monoamine oxidase B of rat brain homogenates; value ranges from 0.4-1.3; type: tissue-based
T2 sequence (P19643 whole entry): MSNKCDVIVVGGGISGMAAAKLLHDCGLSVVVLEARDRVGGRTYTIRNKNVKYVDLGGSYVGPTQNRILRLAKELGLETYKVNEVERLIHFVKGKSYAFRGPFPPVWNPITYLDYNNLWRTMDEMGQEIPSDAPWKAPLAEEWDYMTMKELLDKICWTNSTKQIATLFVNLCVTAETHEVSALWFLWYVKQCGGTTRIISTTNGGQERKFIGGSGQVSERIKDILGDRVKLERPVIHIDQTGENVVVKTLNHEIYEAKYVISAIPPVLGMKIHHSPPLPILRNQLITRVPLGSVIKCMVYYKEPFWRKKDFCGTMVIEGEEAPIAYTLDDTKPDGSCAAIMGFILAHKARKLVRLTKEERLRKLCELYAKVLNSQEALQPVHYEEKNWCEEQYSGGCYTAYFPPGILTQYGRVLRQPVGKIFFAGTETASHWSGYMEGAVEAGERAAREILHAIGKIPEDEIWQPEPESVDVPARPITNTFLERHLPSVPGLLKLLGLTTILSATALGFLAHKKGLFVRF

[3] = molecular target: T3, Amine oxidase [flavin-containing] A (Rattus norvegicus, UniProt P21396); test: In vitro inhibitory concentration against Monoamine oxidase A of rat brain homogenates; value ranges from 0.5-1.4; type: tissue-based
T3 sequence (P21396 whole entry): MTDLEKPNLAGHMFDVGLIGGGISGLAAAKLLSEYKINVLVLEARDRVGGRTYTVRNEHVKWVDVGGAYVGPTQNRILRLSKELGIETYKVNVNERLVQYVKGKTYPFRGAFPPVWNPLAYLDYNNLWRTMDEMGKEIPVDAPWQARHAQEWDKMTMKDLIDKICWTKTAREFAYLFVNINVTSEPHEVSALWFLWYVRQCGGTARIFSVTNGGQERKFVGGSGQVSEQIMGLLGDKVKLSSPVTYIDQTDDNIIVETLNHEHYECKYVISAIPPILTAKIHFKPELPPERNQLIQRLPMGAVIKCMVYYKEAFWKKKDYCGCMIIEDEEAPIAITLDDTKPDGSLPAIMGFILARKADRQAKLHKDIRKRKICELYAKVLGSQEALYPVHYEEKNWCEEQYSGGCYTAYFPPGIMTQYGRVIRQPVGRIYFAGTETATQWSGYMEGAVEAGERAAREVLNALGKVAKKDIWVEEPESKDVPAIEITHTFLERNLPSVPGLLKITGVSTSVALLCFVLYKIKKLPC

Acetylcholinesterase [4] = molecular target: T1, Acetylcholinesterase; test: In vitro inhibitory concentration against purified Acetylcholinesterase of human erythrocytes; value ranges from 2.2-6.4
Acetylcholinesterase [5] = molecular target: T1, Acetylcholinesterase; test: In vitro inhibitory concentration against purified Acetylcholinesterase of human erythrocytes
[6] = molecular target: T3, Amine oxidase [flavin-containing] A; test: In vitro inhibitory concentration against Monoamine oxidase A of rat brain homogenates; value ranges from 75-240; type: tissue-based
[7] = molecular target: T2, Amine oxidase [flavin-containing] B; test: In vitro inhibitory concentration against Monoamine oxidase B of rat brain homogenates; value ranges from 77-123
[8] = molecular target: T3, Amine oxidase [flavin-containing] A; test: In vitro inhibitory concentration against Monoamine oxidase A of rat brain homogenates; value ranges from 0.47; type: tissue-based
Acetylcholinesterase [9] = molecular target: T1, Acetylcholinesterase; test: In vitro inhibitory concentration against purified Acetylcholinesterase of human erythrocytes; value ranges from 13.6-198
Butyrylcholinesterase [10] = molecular target: T4, Butyrylcholinesterase (Equus caballus, UniProt Q9N1N9); test: In vitro inhibitory concentration against Butyrylcholinesterase of horse serum; value ranges from 2.77-15.4
T4 sequence (Q9N1N9 whole entry): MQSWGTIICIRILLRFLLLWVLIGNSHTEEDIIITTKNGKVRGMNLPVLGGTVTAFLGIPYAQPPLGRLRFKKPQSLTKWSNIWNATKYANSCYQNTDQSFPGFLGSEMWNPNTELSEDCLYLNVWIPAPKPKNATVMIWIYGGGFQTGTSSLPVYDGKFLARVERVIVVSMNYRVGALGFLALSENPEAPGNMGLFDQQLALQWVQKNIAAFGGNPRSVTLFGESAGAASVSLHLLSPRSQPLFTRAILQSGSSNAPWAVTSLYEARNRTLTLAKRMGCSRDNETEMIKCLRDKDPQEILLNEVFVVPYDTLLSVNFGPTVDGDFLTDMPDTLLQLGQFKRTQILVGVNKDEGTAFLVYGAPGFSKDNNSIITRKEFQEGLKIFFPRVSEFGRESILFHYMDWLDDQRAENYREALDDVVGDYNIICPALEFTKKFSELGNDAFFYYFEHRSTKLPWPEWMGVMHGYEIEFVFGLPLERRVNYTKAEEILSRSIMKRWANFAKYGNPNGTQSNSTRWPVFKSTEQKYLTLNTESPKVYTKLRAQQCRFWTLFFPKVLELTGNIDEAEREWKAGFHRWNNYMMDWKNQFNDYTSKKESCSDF
In short: (§1)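 Ellman assay followed, with 200 µM butyrylthiocholine as substrate. Runs were in triplicate with four-point dose-response curves. IC50 and fiducial limits came from log concentration versus % inhibition.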

Acetylcholinesterase [11] = molecular target: T1, Acetylcholinesterase; test: In vitro inhibitory concentration against purified Acetylcholinesterase of human erythrocytes; value ranges from 1.66-3.14
Butyrylcholinesterase [12] = molecular target: T4, Butyrylcholinesterase; test: In vitro inhibitory concentration against Butyrylcholinesterase of horse serum; value ranges from 0.22-1.54; in short: as §1
[13] = molecular target: T2, Amine oxidase [flavin-containing] B; parameters: species or system Brain
[14] = molecular target: T3, Amine oxidase [flavin-containing] A; test: In vitro inhibitory concentration against Monoamine oxidase A of rat brain homogenates; value ranges from 1.7-3.9; type: tissue-based
Acetylcholinesterase [15] = molecular target: T1, Acetylcholinesterase; test: In vitro inhibitory concentration against purified Acetylcholinesterase of human erythrocytes; value ranges from 2.0-15.2
Butyrylcholinesterase [16] = molecular target: T4, Butyrylcholinesterase; test: In vitro inhibitory concentration against Butyrylcholinesterase of horse serum; value ranges from 4.8-73.9; in short: as §1
[17] = molecular target: T2, Amine oxidase [flavin-containing] B; test: In vitro inhibitory concentration against Monoamine oxidase B of rat brain homogenates; type: tissue-based
[18] = molecular target: T3, Amine oxidase [flavin-containing] A; test: In vitro inhibitory concentration against Monoamine oxidase A of rat brain homogenates; type: tissue-based
Acetylcholinesterase [19] = molecular target: T1, Acetylcholinesterase; test: In vitro inhibitory concentration against purified Acetylcholinesterase of human erythrocytes; value ranges from 0.16-0.18
Butyrylcholinesterase [20] = molecular target: T4, Butyrylcholinesterase; test: In vitro inhibitory concentration against Butyrylcholinesterase of horse serum; value ranges from 0.23-0.26; in short: as §1
[21] = molecular target: T3, Amine oxidase [flavin-containing] A; test: In vitro inhibitory concentration against Monoamine oxidase A of rat brain homogenates; value ranges from 230-820; type: tissue-based
Acetylcholinesterase [22] = molecular target: T1, Acetylcholinesterase; test: In vitro inhibitory concentration against purified Acetylcholinesterase of human erythrocytes; value ranges from 8.6-49.9

T1 sequence (P22303 whole entry): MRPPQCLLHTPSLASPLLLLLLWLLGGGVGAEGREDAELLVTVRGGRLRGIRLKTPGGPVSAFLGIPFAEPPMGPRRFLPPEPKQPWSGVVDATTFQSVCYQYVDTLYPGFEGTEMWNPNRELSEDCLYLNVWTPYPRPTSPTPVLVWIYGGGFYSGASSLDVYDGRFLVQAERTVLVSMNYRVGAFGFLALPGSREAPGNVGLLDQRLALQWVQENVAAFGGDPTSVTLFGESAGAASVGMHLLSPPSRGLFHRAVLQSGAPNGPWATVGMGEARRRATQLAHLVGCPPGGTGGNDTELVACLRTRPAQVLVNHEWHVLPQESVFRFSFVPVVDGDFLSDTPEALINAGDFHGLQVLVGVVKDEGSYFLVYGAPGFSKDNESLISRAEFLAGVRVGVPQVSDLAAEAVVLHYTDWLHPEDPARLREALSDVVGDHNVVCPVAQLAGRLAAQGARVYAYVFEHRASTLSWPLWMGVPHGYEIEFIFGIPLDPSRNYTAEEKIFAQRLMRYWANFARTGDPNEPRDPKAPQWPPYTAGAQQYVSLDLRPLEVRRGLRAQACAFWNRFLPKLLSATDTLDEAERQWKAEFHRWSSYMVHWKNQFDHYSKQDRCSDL

## C#CCN(C)CCc1cccc(OC(=O)N(C)CC)c1
Acetylcholinesterase [1]
  IC50: 16.6 µM
[2]
  IC50: 0.8 µM
[3]
  IC50: 0.8 µM

## C#CCN(C)[C@@H](C)Cc1cccc(OC(=O)N(C)CCCCCC)c1
Acetylcholinesterase [4]
  IC50: 3.4 µM

## C#CCNC1CCc2ccc(OC(=S)N(C)C)cc21 (stereo not drawn)
Acetylcholinesterase [5]
  IC50: > 500 µM
[6]
  IC50: 130 µM
[7]
  IC50: 98 µM

## C#CCNC1CCc2ccc(O)cc21 (stereo not drawn)
[8]
  IC50: 0.67 µM

## C#CCNC1CCc2ccc(OC(=O)N(C)C3CCCCC3)cc21 (stereo not drawn)
Acetylcholinesterase [9]
  IC50: 41.2 µM
Butyrylcholinesterase [10]
  IC50: 5.56 µM

## CN(C)C(=O)Oc1ccc2c(c1)C(N(C)C)CC2 (stereo not drawn)
Acetylcholinesterase [11]
  IC50: 2.15 µM

## C#CCNCCc1cccc(OC(=O)N(C)CC)c1
Butyrylcholinesterase [12]
  IC50: 0.54 µM
[13]
  IC50: 7.8 µM
[14]
  IC50: 2.6 µM

## C#CCN[C@H]1CCc2ccc(OC(=O)N(C)CCC)cc21
Acetylcholinesterase [15]
  IC50: 8.5 µM
Butyrylcholinesterase [16]
  IC50: 12.4 µM
[17]
  IC50: > 1000 µM
[18]
  IC50: > 1000 µM

## C#CC(C)NCCc1cccc(OC(=O)N(C)C)c1 (stereo not drawn)
Acetylcholinesterase [19]
  IC50: 0.17 µM
Butyrylcholinesterase [20]
  IC50: 0.24 µM
[17]
  IC50: > 1000 µM
[21]
  IC50: 440 µM

## C#CCN(CC)C1CCc2ccc(OC(=O)N(C)C)cc21 (stereo not drawn)
Acetylcholinesterase [22]
  IC50: 17.9 µM
